Test results from ChEMBL document CHEMBL1649446, “Comparative antipneumococcal activities of sulopenem and other drugs” (2009).
Converted amounts (≈) assume the structure as drawn.

Tests used:
Type in all cases: functional
Streptococcus pneumoniae [1] = assay: Antimicrobial activity against Streptococcus pneumoniae 1 by time-kill analysis
In short: (§1)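 Time-kill in cation-adjusted Mueller-Hinton broth with 5% lysed horse blood; inocula 5 × 105 to 5 × 10^6 CFU/ml; drugs at MIC, 2× and 4× MIC; 35°C shaking water bath; viable counts at 0, 3, 6, 12 and 24 h. Bactericidal if ≥3 log10 CFU/ml (99.9%) reduction from original inoculum; 90% and 99% killing also scored.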

Streptococcus pneumoniae [2] = assay: Antimicrobial activity against Streptococcus pneumoniae 5 by time-kill analysis; in short: as §1
Streptococcus pneumoniae [3] = assay: Antimicrobial activity against Streptococcus pneumoniae isolate 1147 by agar dilution method
In short: (§2)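 Agar dilution MIC on Mueller-Hinton agar with 5% sheep blood, inocula 10^4 CFU/spot; amoxicillin-clavulanate combined 1:2; S. pneumoniae ATCC 49619 quality control each run.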

Streptococcus pneumoniae [4] = assay: Antimicrobial activity against Streptococcus pneumoniae isolate 3455 by agar dilution method
Streptococcus pneumoniae [5] = assay: Antimicrobial activity against Streptococcus pneumoniae isolate 2880 by agar dilution method; in short: as §2
Streptococcus pneumoniae [6] = assay: Antimicrobial activity against Streptococcus pneumoniae 9 by time-kill analysis; in short: as §1
Streptococcus pneumoniae [7] = assay: Antimicrobial activity against Streptococcus pneumoniae isolate 1424 by agar dilution method; in short: as §2
Streptococcus pneumoniae [8] = assay: Antimicrobial activity against Streptococcus pneumoniae isolate 1055 by agar dilution method
Streptococcus pneumoniae [9] = assay: Antimicrobial activity against Streptococcus pneumoniae isolate 1146 by agar dilution method; in short: as §2
Streptococcus pneumoniae [10] = assay: Antimicrobial activity against Streptococcus pneumoniae 3 by time-kill analysis
In short: as §1, with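 “12,” for “12 and”, “=” for “if”, “drop” for “reduction”, “90%/99%/99.9%” for “90% and 99%”, “scored per strain.” for “also scored.”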

Streptococcus pneumoniae [11] = assay: Antimicrobial activity against Streptococcus pneumoniae isolate 3346 by agar dilution method
Streptococcus pneumoniae [12] = assay: Antimicrobial activity against Streptococcus pneumoniae 7 by time-kill analysis
In short: as §1, with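 “12,” for “12 and”, “=” for “if”, “drop” for “reduction”, “90%/99%/99.9%” for “90% and 99%”, “scored per strain.” for “also scored.”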

Streptococcus pneumoniae [13] = assay: Antimicrobial activity against Streptococcus pneumoniae isolate 2688 by agar dilution method; in short: as §2
Streptococcus pneumoniae [14] = assay: Antimicrobial activity against Streptococcus pneumoniae isolate 37 by agar dilution method; in short: as §2
Streptococcus pneumoniae [15] = assay: Antimicrobial activity against Streptococcus pneumoniae 6 by time-kill analysis
In short: as §1, with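 “12,” for “12 and”, “=” for “if”, “drop” for “reduction”, “90%/99%/99.9%” for “90% and 99%”, “scored per strain.” for “also scored.”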

Streptococcus pneumoniae [16] = assay: Antimicrobial activity against Streptococcus pneumoniae isolate 3282 by agar dilution method
Streptococcus pneumoniae [17] = assay: Antimicrobial activity against Streptococcus pneumoniae isolate 3791 by agar dilution method; in short: as §2
Streptococcus pneumoniae [18] = assay: Antimicrobial activity against Streptococcus pneumoniae isolate 3374 by agar dilution method; in short: as §2
Streptococcus pneumoniae [19] = assay: Antimicrobial activity against Streptococcus pneumoniae 8 by time-kill analysis
In short: as §1, with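 “12,” for “12 and”, “=” for “if”, “drop” for “reduction”, “90%/99%/99.9%” for “90% and 99%”, “scored per strain.” for “also scored.”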

Streptococcus pneumoniae [20] = assay: Antimicrobial activity against Streptococcus pneumoniae isolate 2686 by agar dilution method; in short: as §2
Streptococcus pneumoniae [21] = assay: Antimicrobial activity against Streptococcus pneumoniae isolate 2874 by agar dilution method; in short: as §2
Streptococcus pneumoniae [22] = assay: Antimicrobial activity against Streptococcus pneumoniae isolate 4747 by agar dilution method; in short: as §2
Streptococcus pneumoniae [23] = assay: Antimicrobial activity against Streptococcus pneumoniae isolate 1564 by agar dilution method
Streptococcus pneumoniae [24] = assay: Antimicrobial activity against Streptococcus pneumoniae isolate 1384 by agar dilution method; in short: as §2
Streptococcus pneumoniae [25] = assay: Antimicrobial activity against Streptococcus pneumoniae isolate 4755 by agar dilution method; in short: as §2
Streptococcus pneumoniae [26] = assay: Antimicrobial activity against Streptococcus pneumoniae isolate 2617 by agar dilution method; in short: as §2
Streptococcus pneumoniae [27] = assay: Antimicrobial activity against penicillin-intermediate Streptococcus pneumoniae by agar dilution method
Streptococcus pneumoniae [28] = assay: Antimicrobial activity against Streptococcus pneumoniae 2 by time-kill analysis
In short: as §1, with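 “12,” for “12 and”, “=” for “if”, “drop” for “reduction”, “90%/99%/99.9%” for “90% and 99%”, “scored per strain.” for “also scored.”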

Streptococcus pneumoniae [29] = assay: Antimicrobial activity against Streptococcus pneumoniae isolate 1397 by agar dilution method; in short: as §2
Streptococcus pneumoniae [30] = assay: Antimicrobial activity against Streptococcus pneumoniae 11 by time-kill analysis
In short: as §1, with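 “12,” for “12 and”, “=” for “if”, “drop” for “reduction”, “90%/99%/99.9%” for “90% and 99%”, “scored per strain.” for “also scored.”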

Streptococcus pneumoniae [31] = assay: Antimicrobial activity against Streptococcus pneumoniae isolate 3263 by agar dilution method
Streptococcus pneumoniae [32] = assay: Antimicrobial activity against Streptococcus pneumoniae 10 by time-kill analysis
In short: as §1, with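 “12,” for “12 and”, “=” for “if”, “drop” for “reduction”, “90%/99%/99.9%” for “90% and 99%”, “scored per strain.” for “also scored.”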

Streptococcus pneumoniae [33] = assay: Antimicrobial activity against Streptococcus pneumoniae isolate 3458 by agar dilution method
Streptococcus pneumoniae [34] = assay: Antimicrobial activity against Streptococcus pneumoniae isolate 3587 by agar dilution method
Streptococcus pneumoniae [35] = assay: Antimicrobial activity against Streptococcus pneumoniae 4 by time-kill analysis
In short: as §1, with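 “12,” for “12 and”, “=” for “if”, “drop” for “reduction”, “90%/99%/99.9%” for “90% and 99%”, “scored per strain.” for “also scored.”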

Streptococcus pneumoniae [36] = assay: Antimicrobial activity against penicillin-susceptible Streptococcus pneumoniae by agar dilution method
Streptococcus pneumoniae [37] = assay: Antimicrobial activity against Streptococcus pneumoniae isolate 24 by agar dilution method
Streptococcus pneumoniae [38] = assay: Antimicrobial activity against penicillin-resistant Streptococcus pneumoniae by agar dilution method; in short: as §2
Streptococcus pneumoniae [39] = assay: Antimicrobial activity against Streptococcus pneumoniae isolate 3275 by agar dilution method; in short: as §2
Streptococcus pneumoniae [40] = assay: Antimicrobial activity against Streptococcus pneumoniae isolate 3260 by agar dilution method
Streptococcus pneumoniae [41] = assay: Antimicrobial activity against Streptococcus pneumoniae isolate 3481 by agar dilution method; in short: as §2
Streptococcus pneumoniae [42] = assay: Antimicrobial activity against Streptococcus pneumoniae 19A by agar dilution method; in short: as §2
Streptococcus pneumoniae [43] = assay: Antimicrobial activity against Streptococcus pneumoniae 12 by time-kill analysis
In short: as §1, with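 “12,” for “12 and”, “=” for “if”, “drop” for “reduction”, “90%/99%/99.9%” for “90% and 99%”, “scored per strain.” for “also scored.”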

Streptococcus pneumoniae [44] = assay: Antimicrobial activity against Streptococcus pneumoniae isolate 1394 by agar dilution method
Streptococcus pneumoniae [45] = assay: Antimicrobial activity against Streptococcus pneumoniae isolate 33 by agar dilution method; in short: as §2
Streptococcus pneumoniae [46] = assay: Antimicrobial activity against Streptococcus pneumoniae isolate 3412 by agar dilution method; in short: as §2
Streptococcus pneumoniae [47] = assay: Antimicrobial activity against Streptococcus pneumoniae isolate 3681 by agar dilution method; in short: as §2

COCC1=C(C(=O)O)N2C(=O)[C@@H](NC(=O)/C(=N\OC)c3csc(N)n3)[C@H]2SC1 [CEFPODOXIME]
MIC (Streptococcus pneumoniae [1]): 0.03 µg/mL (≈ 0.0702 µM) | MIC (Streptococcus pneumoniae [2]): 8 µg/mL (≈ 18.7 µM) | MIC (Streptococcus pneumoniae [3]): 8 µg/mL (≈ 18.7 µM) | MIC (Streptococcus pneumoniae [4]): 4 µg/mL (≈ 9.36 µM) | MIC (Streptococcus pneumoniae [5]): 2 µg/mL (≈ 4.68 µM) | MIC (Streptococcus pneumoniae [6]): 0.25 µg/mL (≈ 0.585 µM) | MIC (Streptococcus pneumoniae [7]): 4 µg/mL (≈ 9.36 µM) | MIC (Streptococcus pneumoniae [8]): 2 µg/mL (≈ 4.68 µM) | MIC (Streptococcus pneumoniae [9]): 8 µg/mL (≈ 18.7 µM) | MIC (Streptococcus pneumoniae [10]): 0.5 µg/mL (≈ 1.17 µM) | MIC (Streptococcus pneumoniae [11]): 4 µg/mL (≈ 9.36 µM) | MIC (Streptococcus pneumoniae [12]): 4 µg/mL (≈ 9.36 µM) | MIC (Streptococcus pneumoniae [13]): 32 µg/mL (≈ 74.9 µM) | MIC (Streptococcus pneumoniae [14]): 4 µg/mL (≈ 9.36 µM) | MIC (Streptococcus pneumoniae [15]): 0.5 µg/mL (≈ 1.17 µM) | MIC (Streptococcus pneumoniae [16]): 2 µg/mL (≈ 4.68 µM) | MIC (Streptococcus pneumoniae [17]): 4 µg/mL (≈ 9.36 µM) | MIC (Streptococcus pneumoniae [18]): 4 µg/mL (≈ 9.36 µM) | MIC (Streptococcus pneumoniae [19]): 4 µg/mL (≈ 9.36 µM) | MIC (Streptococcus pneumoniae [20]): 8 µg/mL (≈ 18.7 µM) | MIC (Streptococcus pneumoniae [21]): 4 µg/mL (≈ 9.36 µM) | MIC (Streptococcus pneumoniae [22]): 2 µg/mL (≈ 4.68 µM) | MIC (Streptococcus pneumoniae [23]): 32 µg/mL (≈ 74.9 µM) | MIC (Streptococcus pneumoniae [24]): 4 µg/mL (≈ 9.36 µM) | MIC (Streptococcus pneumoniae [25]): 4 µg/mL (≈ 9.36 µM) | MIC (Streptococcus pneumoniae [26]): 2 µg/mL (≈ 4.68 µM) | MIC50 (Streptococcus pneumoniae [27]): 0.25 µg/mL (≈ 0.585 µM) | MIC90 (Streptococcus pneumoniae [27]): 2 µg/mL (≈ 4.68 µM) | MIC (Streptococcus pneumoniae [28]): 0.016 µg/mL (≈ 0.0374 µM) | MIC (Streptococcus pneumoniae [29]): 4 µg/mL (≈ 9.36 µM) | MIC (Streptococcus pneumoniae [30]): 4 µg/mL (≈ 9.36 µM) | MIC (Streptococcus pneumoniae [31]): 4 µg/mL (≈ 9.36 µM) | MIC (Streptococcus pneumoniae [32]): 0.25 µg/mL (≈ 0.585 µM) | MIC (Streptococcus pneumoniae [33]): 4 µg/mL (≈ 9.36 µM) | MIC (Streptococcus pneumoniae [34]): 4 µg/mL (≈ 9.36 µM) | MIC (Streptococcus pneumoniae [35]): 8 µg/mL (≈ 18.7 µM) | MIC (Streptococcus pneumoniae [36]): 0.03 µg/mL (≈ 0.0702 µM) | MIC50 (Streptococcus pneumoniae [36]): 0.03 µg/mL (≈ 0.0702 µM) | MIC90 (Streptococcus pneumoniae [36]): 0.06 µg/mL (≈ 0.14 µM) | MIC (Streptococcus pneumoniae [37]): 2 µg/mL (≈ 4.68 µM) | MIC50 (Streptococcus pneumoniae [38]): 4 µg/mL (≈ 9.36 µM) | MIC90 (Streptococcus pneumoniae [38]): 8 µg/mL (≈ 18.7 µM) | MIC (Streptococcus pneumoniae [39]): 1 µg/mL (≈ 2.34 µM) | MIC (Streptococcus pneumoniae [40]): 2 µg/mL (≈ 4.68 µM) | MIC (Streptococcus pneumoniae [41]): 4 µg/mL (≈ 9.36 µM) | MIC50 (Streptococcus pneumoniae [42]): 8 µg/mL (≈ 18.7 µM) | MIC90 (Streptococcus pneumoniae [42]): 8 µg/mL (≈ 18.7 µM) | MIC (Streptococcus pneumoniae [43]): 2 µg/mL (≈ 4.68 µM) | MIC (Streptococcus pneumoniae [44]): 8 µg/mL (≈ 18.7 µM) | MIC (Streptococcus pneumoniae [45]): 4 µg/mL (≈ 9.36 µM) | MIC (Streptococcus pneumoniae [46]): 4 µg/mL (≈ 9.36 µM) | MIC (Streptococcus pneumoniae [47]): 4 µg/mL (≈ 9.36 µM)
